The source of these data is the RNAGym collection of RNA variant scans (doi:10.1038/s41586-018-0170-7).

The chains are these.
B1: tRNA (parent)
chain: GUUCCGUUGGCGUAAUGGUAACGCGUCUCCCUCCUAAGGAGAAGACUGCGGGUUCGAGUCCCGUACGGAACG

This data set covers variants of B1. The data set can be described thus: yeast fitness, log relative to wild type (ln ratio); higher = fitter; tRNA-Arg(CCU), competitive growth, 37 C, 1 M NaCl. The gist of the method: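 Genotype fitness is expressed as the natural log of its generations over those of the wild type. Each pool of the tRNA-Arg(CCU) variant library, carried on a HIS3 centromeric plasmid in BY4742 lacking the chromosomal gene, came from one of two independent transformations and grew 4 generations in SC-HIS at 30 °C before ~6.5 generations (~26.5 h) in SC-HIS 1M NaCl at 37 °C. Generation numbers used OD-scaled log2 output/input frequencies from 125 bp paired-end Illumina sequencing, combined across replicates by inverse-variance weighting.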
In the case of GCUCCUUUGGCGUAAUGGUAACGCGUCUCCCUCCUAAGGAGACGAUUGCGGGUUCGAGUCCCGUAUGGGUCG, the “yeast fitness (ln)” value is -0.211.

For GCUCCUUUGGCGUAAUGGUAACGCGUCUCCCUCCUAAGGAGAAGACUGCGGGUUCGAGUCCCGUAUGGAUCG, the “yeast fitness (ln)” value was -0.0735.

For ACUCCGUUGGCGUAAUGGUAACGCGUCUCCCUCCUAAGGAGACGACUGCGGGUUCGAGUCCCGUAAGGAGUG, the “yeast fitness (ln)” value is -0.128.

For GCUCCUUUGGCGUAAUGGUAACGCGUUUCCCUCCUAAGGAGACGAUUGCGGGUUCGAGUCCCGUAAGGGUUG, the “yeast fitness (ln)” value was -0.26.

For the variant AUUCCGUUGGCGUAAUGGUAACGCGUCUCCCUCCUAAGGAGACGAUUGCGGGUUCGAGUCCCGUAAGGGAUG, the “yeast fitness (ln)” value is -0.216.

Take AUUCCGUUGGCGUAAUGGUAACGCGUCUCCCUCCUAAGGAGACGAUUGCGGGUUCGAGUCCCGUAUGGGGUG: the “yeast fitness (ln)” value is -0.263.

Turning to AGUCCAUUGGCGUAAUGGUAACGCGUUUCCCUCCUAAGGAGACGACUGCGGGUUCGAGUCCCGUACGGGUCG, the “yeast fitness (ln)” value is -0.379.

For the variant AGUCCGUUGGCGUAAUGGUAACGCGUUUCCCUCCUAAGGAGAAGAUUGCGGGUUCGAGUCCCGUACGGAGCG, the “yeast fitness (ln)” value is -0.144.

With AGUCCGUUGGCGUAAUGGUAACGCGUCUCCCUCCUAAGGAGAAGAUUGCGGGUUCGAGUCCCGUAUGGAUUG, the “yeast fitness (ln)” value is -0.185.

Regarding GUUCCUUUGGCGUAAUGGUAACGCGUCUCCCUCCUAAGGAGACGACUGCGGGUUCGAGUCCCGUACGGAGUG, the “yeast fitness (ln)” value is -0.249.

As to ACUCCUUUGGCGUAAUGGUAACGCGUCUCCCUCCUAAGGAGAAGACUGCGGGUUCGAGUCCCGUAAGGAGCG, the “yeast fitness (ln)” value was -0.0212.

With AUUCCGUUGGCGUAAUGGUAACGCGUUUCCCUCCUAAGGAGAAGACUGCGGGUUCGAGUCCCGUAAGGAGUG, the “yeast fitness (ln)” value is -0.346.

As to AGUCCGUUGGCGUAAUGGUAACGCGUUUCCCUCCUAAGGAGACGACUGCGGGUUCGAGUCCCGUAUGGGUUG, the “yeast fitness (ln)” value was -0.332.

With ACUCCGUUGGCGUAAUGGUAACGCGUUUCCCUCCUAAGGAGAAGAUUGCGGGUUCGAGUCCCGUAUGGAUUG, the “yeast fitness (ln)” value is -0.147.

On to AUUCCUUUGGCGUAAUGGUAACGCGUCUCCCUCCUAAGGAGACGAUUGCGGGUUCGAGUCCCGUACGGAGCG, for which the “yeast fitness (ln)” value is -0.201.

AGUCCAUUGGCGUAAUGGUAACGCGUCUCCCUCCUAAGGAGACGAUUGCGGGUUCGAGUCCCGUAUGGGGUG: the “yeast fitness (ln)” value was -0.206.

Turning to GCUCCUUUGGCGUAAUGGUAACGCGUUUCCCUCCUAAGGAGAAGACUGCGGGUUCGAGUCCCGUAAGGAACG, the “yeast fitness (ln)” value is -0.24.

GUUCCAUUGGCGUAAUGGUAACGCGUUUCCCUCCUAAGGAGAAGACUGCGGGUUCGAGUCCCGUAUGGGUCG: the “yeast fitness (ln)” value is -0.214.

Regarding AGUCCUUUGGCGUAAUGGUAACGCGUCUCCCUCCUAAGGAGAAGACUGCGGGUUCGAGUCCCGUAAGGGUUG, the “yeast fitness (ln)” value was -0.335.

On to AUUCCGUUGGCGUAAUGGUAACGCGUUUCCCUCCUAAGGAGACGAUUGCGGGUUCGAGUCCCGUAUGGAACG, for which the “yeast fitness (ln)” value was -0.199.

Turning to GGUCCGUUGGCGUAAUGGUAACGCGUUUCCCUCCUAAGGAGAAGACUGCGGGUUCGAGUCCCGUAUGGGUCG, the “yeast fitness (ln)” value was -0.212.

Take GCUCCUUUGGCGUAAUGGUAACGCGUUUCCCUCCUAAGGAGAAGACUGCGGGUUCGAGUCCCGUAUGGGGCG: the “yeast fitness (ln)” value was -0.277.

AGUCCUUUGGCGUAAUGGUAACGCGUCUCCCUCCUAAGGAGACGACUGCGGGUUCGAGUCCCGUAAGGAGCG: the “yeast fitness (ln)” value was -0.251.

As for GCUCCGUUGGCGUAAUGGUAACGCGUUUCCCUCCUAAGGAGACGAUUGCGGGUUCGAGUCCCGUAAGGAGUG, the “yeast fitness (ln)” value is -0.105.

On to AUUCCAUUGGCGUAAUGGUAACGCGUCUCCCUCCUAAGGAGACGACUGCGGGUUCGAGUCCCGUAUGGGGUG, for which the “yeast fitness (ln)” value is -0.245.

As to AGUCCUUUGGCGUAAUGGUAACGCGUCUCCCUCCUAAGGAGAAGACUGCGGGUUCGAGUCCCGUAAGGGGUG, the “yeast fitness (ln)” value is -0.325.

With GGUCCAUUGGCGUAAUGGUAACGCGUCUCCCUCCUAAGGAGACGACUGCGGGUUCGAGUCCCGUAAGGAGUG, the “yeast fitness (ln)” value was -0.198.

With AGUCCAUUGGCGUAAUGGUAACGCGUCUCCCUCCUAAGGAGAAGAUUGCGGGUUCGAGUCCCGUAUGGAAUG, the “yeast fitness (ln)” value was -0.301.

AGUCCUUUGGCGUAAUGGUAACGCGUCUCCCUCCUAAGGAGACGAUUGCGGGUUCGAGUCCCGUAAGGAGCG: the “yeast fitness (ln)” value was -0.178.

Regarding GUUCCUUUGGCGUAAUGGUAACGCGUCUCCCUCCUAAGGAGAAGAUUGCGGGUUCGAGUCCCGUAUGGAGUG, the “yeast fitness (ln)” value was -0.138.

Consider ACUCCUUUGGCGUAAUGGUAACGCGUUUCCCUCCUAAGGAGACGAUUGCGGGUUCGAGUCCCGUAAGGGGUG, for which the “yeast fitness (ln)” value is -0.0612.

As for GUUCCAUUGGCGUAAUGGUAACGCGUCUCCCUCCUAAGGAGACGACUGCGGGUUCGAGUCCCGUAUGGAACG, the “yeast fitness (ln)” value was -0.0381.

For the variant AGUCCUUUGGCGUAAUGGUAACGCGUCUCCCUCCUAAGGAGAAGAUUGCGGGUUCGAGUCCCGUACGGGGUG, the “yeast fitness (ln)” value was -0.309.

In the case of AUUCCUUUGGCGUAAUGGUAACGCGUUUCCCUCCUAAGGAGAAGACUGCGGGUUCGAGUCCCGUAAGGGAUG, the “yeast fitness (ln)” value is -0.388.

As to GCUCCAUUGGCGUAAUGGUAACGCGUUUCCCUCCUAAGGAGACGAUUGCGGGUUCGAGUCCCGUAUGGAGUG, the “yeast fitness (ln)” value was -0.0215.

On to GGUCCGUUGGCGUAAUGGUAACGCGUCUCCCUCCUAAGGAGAAGACUGCGGGUUCGAGUCCCGUACGGGGUG, for which the “yeast fitness (ln)” value was -0.191.

In the case of GUUCCAUUGGCGUAAUGGUAACGCGUUUCCCUCCUAAGGAGACGAUUGCGGGUUCGAGUCCCGUACGGGUCG, the “yeast fitness (ln)” value is -0.16.

Take GUUCCAUUGGCGUAAUGGUAACGCGUCUCCCUCCUAAGGAGAAGAUUGCGGGUUCGAGUCCCGUAUGGAGUG: the “yeast fitness (ln)” value is -0.229.
